Experimental data gathered from unrelated publications.
Protocols differ between the studies behind these lines.
RPS6KA4 N-terminal kinase domain: Ribosomal protein S6 kinase alpha-4, N-terminal kinase domain (RPS6KA4, Homo sapiens, UniProt O75676)
RPS6KA4 C-terminal kinase domain: Ribosomal protein S6 kinase alpha-4, C-terminal kinase domain (RPS6KA4, Homo sapiens, UniProt O75676)
RPS6KA4: Ribosomal protein S6 kinase alpha-4 (RPS6KA4, Homo sapiens, UniProt O75676)

SMILES	target	observed	mode	method	tested at	quantity	result
CCCCNc1ncc2c(-c3ccc(F)cc3)nn(C[C@H]3CC[C@H](N)CC3)c2n1	RPS6KA4 N-terminal kinase domain	target engagement in cells	inhibitor	chemoproteomics	20 mM	inhibition	22%
C[C@H]1CCN(c2nccc(-c3cnn4ncccc34)n2)C1	RPS6KA4 N-terminal kinase domain	binding	–	competition with immobilised ligand	1 µM	remaining binding	93%
CC(=O)N1CCC(c2ccc(C(=O)NC(=N)N)cc2C(F)(F)F)CC1	RPS6KA4 C-terminal kinase domain	cell-free assay	–	competition with immobilised ligand	1 µM	remaining binding	100%
O=C(Nc1cnn(-c2csc(C(=O)NC3COC3)c2)c1)Nc1c(F)cccc1Cl	RPS6KA4	enzyme activity	inhibitor	–	5 µM	remaining activity	99.8%
Nc1ncnc2occ(-c3ccc(NC(=O)Nc4cc(C(F)(F)F)ccc4F)cc3)c12	RPS6KA4 N-terminal kinase domain	cell-free assay	inhibitor	–	20 µM	remaining signal	2.1%
Cc1nc(Cc2cccc(C(F)(F)F)c2)sc1-c1ccc(C(N)=O)nc1	RPS6KA4 C-terminal kinase domain	cell-free assay	–	competition with immobilised ligand	1 µM	remaining binding	100%
CCN(CC)CCNC(=O)c1c(C)[nH]c(/C=C2\C(=O)Nc3ccc(F)cc32)c1C	RPS6KA4	cell-free assay	–	–	0.5 µM	remaining signal	50.8%
CN(C)c1nccc(-c2cnn3ncccc23)n1	RPS6KA4 N-terminal kinase domain	binding	–	competition with immobilised ligand	1 µM	remaining binding	82%
CNC(=O)c1cc(Oc2ccc(NC(=O)Nc3ccc(Cl)c(C(F)(F)F)c3)cc2)ccn1	RPS6KA4	cell-free assay	–	–	0.5 µM	remaining signal	97.7%
Cc1ccc(NC(=O)c2ccc(C)c(C(F)(F)F)c2)cc1C#Cc1nn(C2CCC(O)CC2)c2ncnc(N)c12 (stereo not shown)	RPS6KA4	cell-free assay	–	–	10 µM	remaining signal	70%
CNc1cccc2cc(C(=O)Nc3ccc(C(=O)O)cc3)c(=O)[nH]c12	RPS6KA4	enzyme activity	inhibitor	–	10 µM	inhibition	8.2%
O=C(N[C@H]1CCCCC/C=C\C2C[C@@]2(C(=O)O)NC(=O)[C@@H]2C[C@@H](Oc3ccncc3)CN2C1=O)OC1CCCC1 (stereo partly shown)	RPS6KA4 N-terminal kinase domain	binding	–	competition with immobilised ligand	1 µM	remaining binding	100%
CC(C)(O)[C@H]1CC[C@H](Nc2ccc3ncc(-c4cccc(C(F)(F)F)c4)n3n2)CC1	RPS6KA4	enzyme activity	inhibitor	–	1 µM	remaining activity	92.4%
Clc1ccc(Nc2nnc(Cc3ccncc3)c3ccccc23)cc1	RPS6KA4	cell-free assay	–	–	0.5 µM	remaining signal	98%
Cc1cc(C)c(-n2ccn3nc(-c4cccnc4)cc23)cc1NC(=O)c1cc(C#N)cc(S(F)(F)(F)(F)F)c1	RPS6KA4 N-terminal kinase domain	cell-free assay	–	competition with immobilised ligand	0.1 µM	remaining binding	100%
O=C(Nc1cnn(-c2csc(C(=O)NC3COC3)c2)c1)Nc1ccccc1Cl	RPS6KA4	enzyme activity	inhibitor	–	5 µM	remaining activity	90.7%

SMILES	target	observed	mode	method	tested at	quantity	result
CN(c1nccc(-c2cnn3ncccc23)n1)C1CC1	RPS6KA4 N-terminal kinase domain	binding	–	competition with immobilised ligand	1 µM	remaining binding	100%
CC(C)(C)c1nc(-c2cccc(NS(=O)(=O)c3c(F)cccc3F)c2F)c(-c2ccnc(N)n2)s1	RPS6KA4	enzyme activity	inhibitor	radiometric	1 µM	remaining activity	86%
CN(C)c1nccc(-c2cnc3ncccn23)n1	RPS6KA4 N-terminal kinase domain	binding	–	competition with immobilised ligand	1 µM	remaining binding	80%
COc1cc2ncnc(Nc3ccc(Oc4ccccc4)c(C)c3C)c2cc1OC	RPS6KA4	enzyme activity	inhibitor	–	1 µM	inhibition	-5%
CCC(=O)N[C@H]1CC[C@@H](C(=O)N(C)c2ccc(-c3nc4ccccc4o3)cc2)C1	RPS6KA4 N-terminal kinase domain	cell-free assay	–	competition with immobilised ligand	1 µM	remaining binding	100%
Cn1cncc1C1=CN(c2ncnc3[nH]cnc23)CCS1	RPS6KA4	enzyme activity	inhibitor	radiometric	50 nM	inhibition	13.3%
CCOc1cc(-c2nncn2C)ccc1Nc1ncc2cc(C)nc(NCC(C)(C)C)c2n1	RPS6KA4	enzyme activity	inhibitor	FRET	1 µM	inhibition	< 15%
CCS(=O)(=O)c1cc2cc(C[C@](O)(CC(C)(C)c3ccc(F)cc3C(N)=O)C(F)(F)F)[nH]c2cn1	RPS6KA4 C-terminal kinase domain	cell-free assay	–	competition with immobilised ligand	1 µM	remaining binding	94%
N[C@@H]1CCN(c2nccc(-c3cnn4ncccc34)n2)C1	RPS6KA4 N-terminal kinase domain	binding	–	competition with immobilised ligand	1 µM	remaining binding	100%
CCCS(=O)(=O)Nc1ccc(F)c(C(=O)c2c[nH]c3ncc(-c4ccc(Cl)cc4)cc23)c1F	RPS6KA4	enzyme activity	inhibitor	–	1 µM	inhibition	< 10%
Cc1nc(C2CCN(C(=O)c3ccc(OC(F)(F)F)cc3N)CC2)c2ncc(N3CCN(C)CC3)cc2n1	RPS6KA4 N-terminal kinase domain	cell-free assay	–	competition with immobilised ligand	1 µM	remaining binding	100%
N#CCCc1ccc2c(c1)-c1[nH]c3ccc([N+](=O)[O-])cc3c1CC(=O)N2	RPS6KA4	cell-free assay	–	–	0.5 µM	remaining signal	85.8%
O=C(Nc1cccnn1)N1CC(C/C=C/c2cncc(Oc3ccc(C(F)(F)F)cn3)n2)C1	RPS6KA4 C-terminal kinase domain	cell-free assay	–	competition with immobilised ligand	1 µM	remaining binding	92%
CC(C)c1ccc(NC(=O)c2cccs2)c(-c2nc3ccccc3[nH]c2=O)c1	RPS6KA4	enzyme activity	inhibitor	–	1 µM	activity vs control	96%
Cc1ccc(C(=O)NCc2ccsc2)cc1C#Cc1cn(C(C)C)c2ncnc(N)c12	RPS6KA4	enzyme activity	inhibitor	–	1 µM	activity vs control	107%
